Laboratory results taken from ChEMBL document CHEMBL2384908, “Discovery of novel bromophenol 3,4-dibromo-5-(2-bromo-3,4-dihydroxy-6-(isobutoxymethyl)benzyl)benzene-1,2-diol as protein tyrosine phosphatase 1B inhibitor and its anti-diabetic properties in C57BL/KsJ-db/db mice” (Eur J Med Chem, 2013).
Calls of active or inactive are those of the source. The rule behind the calls is not given here.

What was measured:
[1] = target: T1, Tyrosine-protein phosphatase non-receptor type 1 (Homo sapiens) (UniProt P18031); conditions: at 20 µg/mL
T1 sequence (whole entry): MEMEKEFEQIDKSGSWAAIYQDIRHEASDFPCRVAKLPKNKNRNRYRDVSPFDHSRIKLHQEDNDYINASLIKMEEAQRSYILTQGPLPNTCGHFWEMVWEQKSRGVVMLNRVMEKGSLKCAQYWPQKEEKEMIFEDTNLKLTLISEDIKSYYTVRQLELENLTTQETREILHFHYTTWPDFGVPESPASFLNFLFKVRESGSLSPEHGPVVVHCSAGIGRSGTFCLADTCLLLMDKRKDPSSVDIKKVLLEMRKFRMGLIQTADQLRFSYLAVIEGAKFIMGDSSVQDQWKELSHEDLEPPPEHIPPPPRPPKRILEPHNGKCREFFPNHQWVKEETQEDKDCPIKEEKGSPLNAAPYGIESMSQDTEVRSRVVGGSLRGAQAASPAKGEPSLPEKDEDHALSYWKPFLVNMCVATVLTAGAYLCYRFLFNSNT

Mus musculus [2] = experiment: Antidyslipidemic activity in po dosed C57BL/KsJ db/db mouse assessed as reduction of total cholesterol level in blood administered for 6 weeks; type: functional, organism-based
Mus musculus [3] = experiment: Antidyslipidemic activity in po dosed C57BL/KsJ db/db mouse assessed as reduction of triglycerides level in blood administered for 6 weeks; type: functional, organism-based
Mus musculus [4] = experiment: […] activity in C57BL/KsJ db/db mouse assessed as reduction of glycated serum protein level in blood at 25 mg/kg, po administered for 6 weeks (reference value: 1.62 +/- 0.27 mmol/l); type: functional
How it was run: (§1)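 db/db mice (C57BL/KsJ, 6-8 weeks, n = 10/group) given compound orally once daily for six weeks in 0.5% CMC-Na with 2% tween-80. Vehicle model group; db/dm mice as controls. At the end, overnight fast, then dosing; eyeball blood taken 1 h later into heparin tubes. HbA1c read by reagent kit. GSP measured in plasma by fructosamine method. Mean ± s.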

Mus musculus [5] = experiment: […] activity in C57BL/KsJ db/db mouse assessed as reduction of glycated serum protein level in blood at 50 mg/kg, po administered for 6 weeks (reference value: 1.62 +/- 0.27 mmol/l); type: functional
How it was run: as §1

Mus musculus [6] = experiment: […] activity in C57BL/KsJ db/db mouse assessed as reduction of HbA1c level in blood at 25 mg/kg, po administered for 6 weeks (reference value: 2.65 +/- 0.40%); type: functional; parameters: scale not given: the % may be the effect or the level left
How it was run: as §1

Mus musculus [7] = experiment: […] activity in C57BL/KsJ db/db mouse assessed as reduction of HbA1c level in blood at 50 mg/kg, po administered for 6 weeks (reference value: 2.65 +/- 0.40%); type: functional; parameters: scale not given: the % may be the effect or the level left
How it was run: as §1

Mus musculus [8] = experiment: Antidyslipidemic activity in C57BL/KsJ db/db mouse assessed as reduction of total cholesterol level in blood at 25 mg/kg, po administered for 6 weeks (reference value: 3.3 +/- 0.5 mmol/l); type: functional
Mus musculus [9] = experiment: Antidyslipidemic activity in C57BL/KsJ db/db mouse assessed as reduction of total cholesterol level in blood at 50 mg/kg, po administered for 6 weeks (reference value: 3.3 +/- 0.5 mmol/l); type: functional
Mus musculus [10] = experiment: Antidyslipidemic activity in C57BL/KsJ db/db mouse assessed as reduction of total cholesterol level in blood at 25 mg/kg, po administered for 6 weeks measured on 2nd week (reference value: 3.5 +/- 0.2 mmol/l); type: functional
Mus musculus [11] = experiment: Antidyslipidemic activity in C57BL/KsJ db/db mouse assessed as reduction of total cholesterol level in blood at 50 mg/kg, po administered for 6 weeks measured on 2nd week (reference value: 3.5 +/- 0.2 mmol/l); type: functional
Mus musculus [12] = experiment: Antidyslipidemic activity in C57BL/KsJ db/db mouse assessed as reduction of triglycerides level in blood at 25 mg/kg, po administered for 6 weeks (reference value: 1.05 +/- 0.11 mmol/l); type: functional
Mus musculus [13] = experiment: Antidyslipidemic activity in C57BL/KsJ db/db mouse assessed as reduction of triglycerides level in blood at 50 mg/kg, po administered for 6 weeks (reference value: 1.05 +/- 0.11 mmol/l); type: functional
Mus musculus [14] = experiment: Antidyslipidemic activity in C57BL/KsJ db/db mouse assessed as reduction of triglycerides level in blood at 25 mg/kg, po administered for 6 weeks measured on 2nd week (reference value: 1.08 +/- 0.07 mmol/l); type: functional
Mus musculus [15] = experiment: Antidyslipidemic activity in C57BL/KsJ db/db mouse assessed as reduction of triglycerides level in blood at 50 mg/kg, po administered for 6 weeks measured on 2nd week (reference value: 1.08 +/- 0.07 mmol/l); type: functional
Mus musculus [16] = experiment: Antidiabetic activity in C57BL/KsJ db/db mouse assessed as reduction of blood glucose level at 50 mg/kg, po administered for 6 weeks measured on 3rd week; type: functional; parameters: scale not given: the % may be the effect or the level left
How it was run: (§2)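 C57BL/KsJ db/db mice, 6-8 weeks old, one-week adaptation, n = 10 per group, chow and water ad libitum. Compound suspended in 0.5% CMC-Na with 2% tween-80, given orally once daily for six weeks (about 0.2 mL/20 g). Vehicle-treated db/db model group. Blood glucose read weekly by glucometer.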

Mus musculus [17] = experiment: Antidiabetic activity in C57BL/KsJ db/db mouse assessed as reduction of blood glucose level at 25 mg/kg, po administered for 6 weeks measured on 3rd week; type: functional; parameters: scale not given: the % may be the effect or the level left
How it was run: as §2

Mus musculus [18] = experiment: Toxicity in C57BL/KsJ db/db mouse assessed as mortality at 25 to 50 mg/kg, po administered for 6 weeks; type: organism-based; parameters: dose 25-50 mg/kg, route oral; conditions: in vivo, 1008 h
Mus musculus [19] = experiment: Toxicity in C57BL/KsJ db/db mouse assessed as change in body weight at 25 to 50 mg/kg, po administered for 6 weeks; type: organism-based; parameters: dose 25-50 mg/kg, route oral; conditions: in vivo, 1008 h
Mus musculus [20] = experiment: Antidiabetic activity in C57BL/KsJ db/db mouse assessed as reduction of food and water intake at 25 to 50 mg/kg, po administered for 6 weeks; type: functional, organism-based
How it was run: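 db/db mice (C57BL/KsJ, 6-8 weeks), n = 10 per group, dosed orally once daily for six weeks as a suspension in 0.5% CMC-Na plus 2% tween-80. Vehicle model group; db/dm mice as non-diabetic controls. Food intake recorded weekly.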

[21] = target: T1, Tyrosine-protein phosphatase non-receptor type 1 (Homo sapiens); conditions: at 5 µg/mL
[22] = target: T2, Tyrosine-protein phosphatase non-receptor type 1 (Homo sapiens, UniProt P18031); experiment: Inhibition of human recombinant GST-tagged PTP1B using para-nitrophenyl phosphate as substrate after 2 mins
T2 sequence (P18031 whole entry): T1 sequence (whole entry)

Mus musculus [23] = experiment: Antidiabetic activity in C57BL/KsJ db/db mouse assessed as reduction of blood glucose level at 50 mg/kg, po administered for 6 weeks; type: functional
How it was run: as §2

Mus musculus [24] = experiment: Antidiabetic activity in C57BL/KsJ db/db mouse assessed as reduction of blood glucose level at 50 mg/kg, po administered for 6 weeks measured on first week; type: functional
How it was run: as §2

| SMILES | inhibition [1] | inhibition [21] | further results |
| --- | --- | --- | --- |
| COc1cc(C2OCc3cc(OC)c(OC)c(Br)c32)c(Br)c(Br)c1OC (configuration not stated) | 11.4% | – | – |
| CC(C)COCc1cc(O)c(O)c(Br)c1Cc1cc(O)c(O)c(Br)c1Br | 96.2% | 48.3% | Activity (Mus musculus [2]): Dose-dependent effect; Activity (Mus musculus [3]): Dose-dependent effect; Activity (Mus musculus [4]): 3.29 mmol/L; Activity (Mus musculus [5]): 3 mmol/L; Activity (Mus musculus [6]): 3.24%; Activity (Mus musculus [7]): 3.03%; Activity (Mus musculus [8]): 8.5 mmol/L; Activity (Mus musculus [9]): 9.1 mmol/L; Activity (Mus musculus [10]): 7.7 mmol/L; Activity (Mus musculus [11]): 7.8 mmol/L; Activity (Mus musculus [12]): 1.41 mmol/L; Activity (Mus musculus [13]): 1.48 mmol/L; Activity (Mus musculus [14]): 1.16 mmol/L; Activity (Mus musculus [15]): 1.35 mmol/L; Activity (Mus musculus [16]): 36.4%; Activity (Mus musculus [17]): 32.7%; Activity (Mus musculus [18]): Non-toxic; Activity (Mus musculus [19]): Toxic; Activity (Mus musculus [20]): Active |
| Oc1cc(Cc2cc(Br)c(O)c(Br)c2Br)c(Br)c(Br)c1O | – | – | IC50 [22]: 2420 nM |
| COc1c(Br)c(C)c(Cc2c(Br)c(Br)c(OC)c(OC)c2Br)c(Br)c1OC | 75.3% | 40.1% | – |
| CCCCOCc1cc(O)c(O)c(Br)c1Cc1cc(O)c(O)c(Br)c1Br | 64.6% | 27.2% | – |
| COc1cc(Cc2c(C)cc(OC)c(OC)c2Br)c(Br)c(Br)c1OC | 87.5% | 43.1% | – |
| CCOCc1cc(OC)c(OC)c(Br)c1C(=O)c1cc(OC)c(OC)c(Br)c1Br | 73.8% | 17.6% | – |
| CCOCc1cc(O)c(O)c(Br)c1Cc1cc(O)c(O)c(Br)c1 | 50.6% | 17.3% | – |
| COc1cc(C)c(Cc2c(Br)c(Br)c(OC)c(OC)c2Br)c(Br)c1OC | 72.6% | 38.2% | – |
| COc1cc(C2OC(=O)c3cc(OC)c(OC)c(Br)c32)c(Br)c(Br)c1OC (configuration not stated) | 10.6% | – | – |
| Cc1cc(O)c(O)c(Br)c1Cc1cc(O)c(O)c(Br)c1Br | 53.4% | 32.1% | – |
| CN(CCOc1ccc(CC2SC(=O)NC2=O)cc1)c1ccccn1 (configuration not stated) [ROSIGLITAZONE] | – | – | Activity (Mus musculus [5]): 2.6 mmol/L; Activity (Mus musculus [7]): 2.56%; Activity (Mus musculus [9]): 7.7 mmol/L; Activity (Mus musculus [11]): 6.5 mmol/L; Activity (Mus musculus [13]): 1.29 mmol/L; Activity (Mus musculus [15]): 1.06 mmol/L; Activity (Mus musculus [23]): 8 mmol/L; Activity (Mus musculus [24]): 8.9 mmol/L |
| COc1cc(Cc2c(CO)cc(OC)c(OC)c2Br)c(Br)c(Br)c1OC | 74.9% | 29.1% | – |
| CCCOCc1cc(O)c(O)c(Br)c1Cc1cc(O)c(O)c(Br)c1Br | 86.2% | 55.7% | – |
| COCc1cc(O)c(O)c(Br)c1Cc1cc(O)c(O)c(Br)c1Br | 51.9% | 25.3% | – |

More lines, main results first:

| inhibition [1] | inhibition [21] | SMILES | further results |
| --- | --- | --- | --- |
| 36.7% | – | COc1cc(C(=O)c2c(C)cc(OC)c(OC)c2Br)cc(Br)c1OC | – |
| 14.5% | – | COc1cc(Cc2c(C)cc(OC)c(OC)c2Br)cc(Br)c1OC | – |
| 48.6% | – | COc1cc(C(=O)c2c(C)cc(OC)c(OC)c2Br)c(Br)c(Br)c1OC | – |
| 29.9% | – | COc1cc(C(=O)c2c(C(=O)O)cc(OC)c(OC)c2Br)c(Br)c(Br)c1OC | – |
| 5.62% | – | COc1cc(Cc2c(CO)cc(OC)c(OC)c2Br)cc(Br)c1OC | – |
| 28.9% | – | COc1ccc(C(=O)c2c(C)cc(OC)c(OC)c2Br)cc1OC | – |
| 55.3% | 23.8% | COC(=O)c1cc(OC)c(OC)c(Br)c1C(=O)c1cc(OC)c(OC)c(Br)c1Br | – |
| 61.8% | 17.7% | COCc1cc(OC)c(OC)c(Br)c1C(=O)c1cc(OC)c(OC)c(Br)c1Br | – |
